Publication PMC10621021 (ACS Omega, 2023)
“And” between values parts separate entries of the source, which are not always exact repeats. Equal values may be shown once.

Key:
[1] = test system: HEPG2; assay: MTT cell viability, HEPG2; assay type: cell-based, human; conditions: 25 μM
[2] = test system: MDA-MB-231; assay: MTT cell viability, MDA-MB-231; assay type: cell-based, human; conditions: 25 μM
[3] = test system: intracellular amastigotes of L. amazonensis RFP; assay type: cell-based, Leishmania amazonensis; conditions: for antileishmanial activity on amastigotes (in words): L. amazonensis intracellular amastigotes, up to 100 μM
How it was run: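 BALB/c peritoneal macrophages (3% thioglycolate-elicited), adherent, infected 10:1 with stationary-phase RFP-transfected L. amazonensis IFLA/BR/67/PH8 promastigotes. After 4 h, wash, then compound 12.5–100 μM for 72 h at 33 °C, 5% CO2. Lysis in deionized water, fluorescence Ex 540/Em 600 nm. IC50 from mean of three independent experiments.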

[4] = test system: L. amazonensis promastigotes; assay: Antileishmanial activity against promastigotes of L. amazonensis; assay type: cell-based, Leishmania amazonensis; conditions: for antileishmanial activity on promastigotes (in words): L. amazonensis promastigotes, up to 100 μM; for IC50: Leishmania amazonensis, 72 h, read-out: Promastigotes IC50, L. amazonensis promastigotes, MTT, 72 h, 6.25–100 μM
How it was run: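 Log-phase promastigotes at 2 × 10^6 cells/mL exposed to compound 6.25–100 μM for 72 h at 25 °C. MTT (5 mg/mL solution) added for 4 h, absorbance read at 570 nm. Viability is expressed relative to untreated parasites. IC50 from three independent experiments; miltefosine was the reference.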

[5] = test system: amastigote stages of Leishmania major; conditions: cited from earlier work

SMILES	cytotoxicity on HEP-G2 (in words) [1]	cytotoxicity on MDA-MB-231 (in words) [2]	antileishmanial activity on amastigotes (in words) [3]	antileishmanial activity on promastigotes (in words) [4]	also measured
COc1ccc(-c2nc3ncccn3c2NC(C)(C)CC(C)(C)C)cc1O [Compound 22, 2-methoxy-5-(3-((2,4,4-trimethylpentan-2-yl)amino)imidazo[1,2-a]pyrimidin-2-yl)phenol]	no any significant cytotoxicity	no any significant cytotoxicity	not tolerated for the antileishmanial activity	not tolerated for the antileishmanial activity	–
CC(C)(C)CC(C)(C)Nc1c(-c2ccccc2)nc2ncccn12 [Compound 18, 2-phenyl-N-(2,4,4-trimethylpentan-2-yl)imidazo[1,2-a]pyrimidin-3-amine]	no any significant cytotoxicity	no any significant cytotoxicity	–	–	–
Cc1ccc(-c2c(-c3ccccc3)nc3ccccn23)cc1 [Compound 2, 2-phenyl-3-(p-tolyl)imidazo[1,2-a]pyridine]	–	–	–	–	IC50 [5]: 4 µM
CC(C)(C)CC(C)(C)Nc1c(-c2cccc([N+](=O)[O-])c2)nc2ncccn12 [Compound 23, 2-(3-nitrophenyl)-N-(2,4,4-trimethylpentan-2-yl)imidazo[1,2-a]pyrimidin-3-amine]	–	–	did not show any biological activity	did not show any biological activity	–
CCCCCCCCc1nc2ncccn2c1NC(C)(C)CC(C)(C)C [Compound 28, 2-octyl-N-(2,4,4-trimethylpentan-2-yl)imidazo[1,2-a]pyrimidin-3-amine]	–	–	moderate activity	moderate activity	–
CCCCc1nc2ncccn2c1NC(C)(C)CC(C)(C)C [Compound 27, 2-butyl-N-(2,4,4-trimethylpentan-2-yl)imidazo[1,2-a]pyrimidin-3-amine]	–	–	moderate activity	moderate activity	–
CC(C)(C)CC(C)(C)Nc1c(-c2cccs2)nc2ncccn12 [Compound 26, 2-(thiophen-2-yl)-N-(2,4,4-trimethylpentan-2-yl)imidazo[1,2-a]pyrimidin-3-amine]	–	–	showed an effect on L. amazonensis amastigotes only	–	–
CC(C)(C)CC(C)(C)Nc1c(-c2ccc3c(c2)OCO3)nc2ncccn12 [Compound 14, 2-(benzo[d][1,3]dioxol-5-yl)-N-(2,4,4-trimethylpentan-2-yl)imidazo[1,2-a]pyrimidin-3-amine]	–	–	–	–	IC50 [4]: 46.1 µM
CC(C)(C)CC(C)(C)Nc1c(-c2cccnc2)nc2ncccn12 [Compound 25, 2-(pyridin-3-yl)-N-(2,4,4-trimethylpentan-2-yl)imidazo[1,2-a]pyrimidin-3-amine]	no any significant cytotoxicity	no any significant cytotoxicity	evaded the activity	evaded the activity	–
CC(C)(C)CC(C)(C)Nc1c(-c2cccc(C#N)c2)nc2ncccn12 [Compound 24, 3-(3-((2,4,4-trimethylpentan-2-yl)amino)imidazo[1,2-a]pyrimidin-2-yl)benzonitrile]	no any significant cytotoxicity	no any significant cytotoxicity	–	–	Selectivity Index ([3]; SI: CC50 in peritoneal macrophages/IC50 in intracellular amastigotes): 10 and > 10; IC50 [4]: < 10 µM
